# Measured values taken from ChEMBL document CHEMBL1138479, “Synthesis and antiplasmodial activity of aminoalkylamino-substituted neocryptolepine derivatives” (J Med Chem, 2009).
# The source made the active and inactive calls. No cut-off for these calls is given here.
# Legend:
# Plasmodium falciparum = test: Antiplasmodial activity against chloroquine-sensitive Plasmodium falciparum Ghana in human erythrocytes after 72 hrs by Malstat assay; format: functional, organism-based
# Method in brief: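 P. falciparum Ghana strain grown in human erythrocytes in RPMI-1640 at 37 °C under 3% O2, 4% CO2, 93% N2. Exposure to compounds lasted 72 h. Multiplication was read by Malstat with absorbance at 655 nm, and % growth inhibition was taken against negative blanks.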
# [1] = Cytotoxicity against human MRC5 SV2 cells after 72 hrs by resazurin-based fluorometric assay; format: cell-based; conditions: MRC5, 72 h
# Method in brief: (§1)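 MRC-5 SV2 fibroblasts were kept in MEM with 20 mM L-glutamine and 5% FCS at 37 °C, 5% CO2. Cells were seeded at 10⁴/well onto prediluted compounds and incubated 72 h. Viability was read fluorimetrically after resazurin addition.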
# [2] = Selectivity index, ratio of IC50 for human MRC5 SV2 cells to IC50 for chloroquine-sensitive Plasmodium falciparum Ghana; format: toxicity, cell-based; conditions: read-out: Ratio IC50
# Nucleic Acid = test: Binding affinity to DNA assessed as intercalation after 24 hrs by DNA-methyl green assay; format: nucleic-acid assay
# Method in brief: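 DNA-methyl green reagent (20 mg in 100 mL 0.05 M Tris HCl pH 7.5 with 7.5 mM MgSO4, stirred 24 h at 37 °C) was added to dried compound. A620 was read at 0 and after 24 h at 25 °C. […] Cryptolepine was the positive control.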
# [3] = molecular target: T1, Histidine-rich protein PFHRP-II (Plasmodium falciparum, UniProt P05227); test: Inhibition of beta-hematin formation after 18 hrs by microtiter plate assay; format: functional
# T1 sequence (P05227 whole entry): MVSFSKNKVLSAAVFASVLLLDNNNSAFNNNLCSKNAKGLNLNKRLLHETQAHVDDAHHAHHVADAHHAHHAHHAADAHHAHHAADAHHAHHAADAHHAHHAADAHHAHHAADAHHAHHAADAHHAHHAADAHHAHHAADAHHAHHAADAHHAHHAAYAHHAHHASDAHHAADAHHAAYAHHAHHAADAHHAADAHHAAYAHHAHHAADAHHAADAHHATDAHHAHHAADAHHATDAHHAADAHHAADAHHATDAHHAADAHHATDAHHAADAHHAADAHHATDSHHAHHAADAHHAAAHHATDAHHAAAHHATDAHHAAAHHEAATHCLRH
# [4] = Toxicity in Swiss mice (Mus musculus) infected with chloroquine-sensitive Plasmodium berghei ANKA assessed as mortality at 50 mg/kg, intraperitoneally administered 4 to 6 hrs after infection for 5 consecutive days measured within 7 days of postinfection; format: organism-based; set-up: dose 50 mg/kg, route intraperitoneal; conditions: in vivo, ip, read-out: Activity
# Method in brief: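 Swiss mice were infected intraperitoneally with 4 × 10⁸ erythrocytes carrying chloroquine-sensitive P. berghei ANKA. They were dosed intraperitoneally at 50 mg/kg daily for five consecutive days. Parasitaemia was read on Giemsa-stained blood smears on days 4 and 7.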
# [5] = molecular target: T2, Histidine-rich protein PFHRP-II (Plasmodium falciparum) (UniProt P05227); test: (§2) Inhibition of beta-hematin formation at 5 milliequivalent after 18 hrs by microtiter plate assay; format: functional
# T2 sequence (whole entry): T1 sequence (P05227 whole entry)
# Plasmodium berghei [6] = test: Antiplasmodial activity as reduced parasitaemia against chloroquine-sensitive Plasmodium berghei ANKA infected Swiss mice (Mus musculus) at 50 mg/kg intraperitoneal dose 4-6 hrs post infection on day 4; format: functional; set-up: scale not given: the % may be the effect or the level left
# Method in brief: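 Swiss mice were infected ip with 4 × 10⁸ P. berghei ANKA-infected erythrocytes. Treatment was ip at 50 mg/kg daily for five consecutive days. Parasitaemia was scored on Giemsa-stained blood smears on days 4 and 7.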
# Plasmodium berghei [7] = test: Antiplasmodial activity as reduced parasitaemia against chloroquine-sensitive Plasmodium berghei ANKA infected Swiss mice (Mus musculus) at 20 mg/kg intraperitoneal dose 4-6 hrs post infection on day 4; format: functional, organism-based; set-up: dose 20 mg/kg
# Method in brief: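 Mice infected ip with P. berghei ANKA-infected erythrocytes (4 × 10⁸) received the compound intraperitoneally. Parasitaemia was counted on Giemsa-stained blood smears on days 4 and 7.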
# [8] = molecular target: T1, Histidine-rich protein PFHRP-II; test: as §2; format: functional
# MRC5 = test: Cytotoxicity against human MRC5 cells; format: cell-based; method in brief: as §1
Compound,IC50 (Plasmodium falciparum) [µM],IC50 [1] [µM],selectivity ratio [2],IC50 (Nucleic Acid) [µM],IC50 [3] [milliequivalent],mortality at 7 days [4] [%],inhibition [5] [%],Activity (Plasmodium berghei [6]),Activity (Plasmodium berghei [7]),IC50 [8],IC50 (MRC5) [µM]
CCN(CC)CCCC(C)Nc1c2c3ccccc3nc-2n(C)c2cc(Cl)ccc12 (stereo not drawn),0.13,14,108,248,5.25,,,,,,
Clc1ccc2nc3[nH]c4ccccc4c3c(N3CCC(N4CCCCC4)CC3)c2c1,< 0.25,2,> 8,> 1000,2.2,,,,,,
CCN(CC)CCCC(C)Nc1c2c3ccccc3nc-2n(C)c2ccc(Cl)cc12 (stereo not drawn),0.043,29,674,> 1000,,50,< 20,100%,inactive,,
CCN(CC)CCCC(C)Nc1c2c(Cl)cccc2nc2[nH]c3ccccc3c12 (stereo not drawn),1.2,20,17,> 1000,3.05,,,,,,
Cn1c2nc3ccccc3c-2cc2ccc(Cl)cc21,41.1,21,0.5,,,,,,,,
Clc1ccc2nc3[nH]c4ccccc4c3c(NCCN3CCCC3)c2c1,3,> 64,> 21,> 1000,5.4,,,,,,
OCCN1CCN(c2c3cc(Cl)ccc3nc3[nH]c4ccccc4c23)CC1,2.34,2,0.9,> 1000,2,,,,,,
Cn1c2nc3ccc(Cl)cc3c-2cc2ccccc21,29,> 64,> 2,> 1000,1.23,,,,,,
Clc1ccc2c(Cl)c3c(nc2c1)[nH]c1ccccc13,> 64,> 64,,> 1000,,,,,,Not Active,
CCN(CC)CCCC(C)Nc1c2ccc(Cl)cc2nc2[nH]c3ccccc3c12 (stereo not drawn),0.14,15,107,> 1000,4.43,,,,,,
Cn1c2nc3ccccc3c-2c(Cl)c2ccccc21 [11-CHLORONEOCRYPTOLEPINE],> 64,5,< 0.08,,,,,,,,
CCN(CC)CCCC(C)Nc1c2c3ccccc3nc-2n(C)c2ccccc12 (stereo not drawn),0.62,20,32,312,4.11,,,,,,
CN1CCN(c2c3cc(Cl)ccc3nc3[nH]c4ccccc4c23)CC1,2.46,3,1,> 1000,2.09,,,,,,
CN(C)CCNc1c2c3ccccc3nc-2n(C)c2ccc(Cl)cc12,< 0.25,< 0.25,,164,,,,,,Not Active,
CCN(CC)CCCC(C)Nc1ccc2c3cc4ccccc4n(C)c-3nc2c1 (stereo not drawn),0.01,18,1800,219,4.4,,,,,,
CCN(CC)CCCC(C)Nc1ccc2c(c1)cc1c3ccccc3nc-1n2C (stereo not drawn),0.03,7.2,240,128,1.45,,,,,,
CN(C)CCNc1c2cc(Cl)ccc2nc2[nH]c3ccccc3c12,0.4,> 64,> 160,> 1000,3.68,,,,,,
Cn1c2nc3ccccc3c-2cc2cc(Cl)ccc21,52,> 64,> 1,> 1000,1.31,,,,,,
Cn1c2nc3ccccc3c-2c(Cl)c2ccc(Cl)cc21,> 64,27,< 0.4,,1.14,,,,,,

Compound,IC50 (Plasmodium falciparum) [µM],IC50 [1] [µM],selectivity ratio [2],IC50 (Nucleic Acid) [µM],IC50 [3] [milliequivalent],mortality at 7 days [4] [%],inhibition [5] [%],Activity (Plasmodium berghei [6]),Activity (Plasmodium berghei [7]),IC50 [8],IC50 (MRC5) [µM]
Clc1ccc2nc3[nH]c4ccccc4c3c(Cl)c2c1,> 64,> 64,,> 1000,,,,,,Not Active,
Cn1c2nc3ccccc3c-2cc2cc(Br)ccc21,,> 32,> 5,> 400,1.77,,,,,,> 32
Cn1c2nc3ccccc3c-2c(Cl)c2c(Cl)cccc21,39,34,0.9,> 1000,,,,,,Not Active,
CCN1CCCC1CNc1c2c3ccccc3nc-2n(C)c2ccc(Cl)cc12 (stereo not drawn),< 0.25,0.4,> 2,645,,,,,,Not Active,
CCN(CC)CCCC(C)Nc1ccc2cc3c4ccccc4nc-3n(C)c2c1 (stereo not drawn),0.015,16,1070,,,,,,,,
Cn1c2nc3ccccc3c-2c(NCCN2CCCC2)c2cc(Cl)ccc21,< 0.25,< 0.25,,186,,,,,,Not Active,
Cn1c2nc3cc(Cl)ccc3c-2cc2ccccc21,> 64,> 64,,> 1000,1.55,,,,,,
CCN(CC)CCCC(C)Nc1c2c3ccccc3nc-2n(C)c2cccc(Cl)c12 (stereo not drawn),0.35,21,60,> 1000,,,< 20,,,,
Cn1c2nc3ccccc3c-2cc2ccccc21 [NEOCRYPTOLEPINE],,11,0.4,,5.97,,,,,,
Cn1c2nc3ccccc3c-2c(NCCN2CCOCC2)c2cc(Cl)ccc21,0.69,0.37,0.5,118,,,,,,Not Active,
Clc1cccc2nc3[nH]c4ccccc4c3c(Cl)c12,> 64,> 64,,> 1000,,,,,,Not Active,
Cn1c2nc3ccccc3c-2c(N2CCC(N3CCCCC3)CC2)c2cc(Cl)ccc21,2.46,4.4,2,180,,,,,,Not Active,
CCN(CC)CCCC(C)Nc1c2cc(Cl)ccc2nc2[nH]c3ccccc3c12 (stereo not drawn),0.12,> 64,> 533,> 1000,2.3,,,inactive,,,
Clc1ccc2nc3[nH]c4ccccc4c3c(NCCN3CCOCC3)c2c1,33,> 64,> 2,> 1000,,,,,,Not Active,
CN1CCN(c2c3c4ccccc4nc-3n(C)c3ccc(Cl)cc23)CC1,2.1,1,0.5,358,,,,,,Not Active,
Cn1c2nc3ccccc3c-2c(N2CCN(CCO)CC2)c2cc(Cl)ccc21,2.28,0.82,0.4,376,,,,,,Not Active,
Cn1c2nc3ccccc3c-2c(Cl)c2cc(Cl)ccc21,> 64,> 64,,> 1000,,,,,,Not Active,
CCN1CCCC1CNc1c2cc(Cl)ccc2nc2[nH]c3ccccc3c12 (stereo not drawn),0.38,15,39,> 1000,1.53,,,,,,
CCN(CC)CCCC(C)Nc1ccc2nc3n(C)c4ccccc4cc-3c2c1 (stereo not drawn),0.14,16,114,446,,,< 20,,,,
